The test system of data set [1] is Salmonella typhimurium. The data set can be described thus: Genotoxicity in Salmonella typhimurium TA98 assessed as induction of mutagenicity by measuring revertant colonies at 0.3 to 1000 ug/well incubated for 48 hrs in presence of liver S9 fraction by mini Ames test. The format is toxicity, organism-based. The note with it: salmonella enterica subsp. enterica serovar typhimurium, s9, 48 h. (In general: In the Ames test, an excess of revertant colonies over the control signals mutagenicity.)

In data set [2] the test system is Salmonella typhimurium. Kind of data set: Genotoxicity in Salmonella typhimurium TA100 assessed as induction of mutagenicity by measuring revertant colonies at 0.3 to 1000 ug/well incubated for 48 hrs in presence of liver S9 fraction by mini Ames test. Format: toxicity, organism-based. To be noted: salmonella enterica subsp. enterica serovar typhimurium, s9, 48 h.

For another data set, the system named is Mus musculus. Kind of data set: Inhibition of L687,414-induced hyperactivity in mouse at 1 mg/kg, ip dosed before test. The format is functional.
Data set [3] can be described thus: Unbound intrinsic clearance in human liver microsomes at 0.5 uM incubated for 4 hrs by equilibrium dialysis and LC-MS/MS method. Format: ADME, microsome.
In another data set the test system is MDR1 (P-gp). Kind of data set: Efflux ratio in MDCK2-MDR1 cells at 1 uM incubated for 1 hr by LC-MS/MS method. Format: ADME, cell-based, Canis lupus familiaris. To be noted: dog, MDCK-MDR1. The procedure, abridged:
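MDCK II cells transfected with MDR1 (human P-gp, lowered canine P-gp) seeded on transwell inserts at 300,000 cells/cm2, media changed day 2, assayed day 4 or 5. Dosed apical or basolateral at 1 µM final (1 mM DMSO stock, 0.1% DMSO) in HBSS + glucose, duplicate, 37 °C for 1 h. Receiver and donor sampled, LC-MS/MS with buspirone internal standard; Papp from ΔQ/Δt·1/(A·C0).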

The nature of data set [4]: Unbound intrinsic clearance in rat liver microsomes at 0.5 uM incubated for 4 hrs by equilibrium dialysis and LC-MS/MS method. Format: ADME, microsome.
The target of data set [5] is T1, Sodium- and chloride-dependent glycine transporter 1 (Homo sapiens, UniProt P48067).
T1 sequence (P48067 whole entry): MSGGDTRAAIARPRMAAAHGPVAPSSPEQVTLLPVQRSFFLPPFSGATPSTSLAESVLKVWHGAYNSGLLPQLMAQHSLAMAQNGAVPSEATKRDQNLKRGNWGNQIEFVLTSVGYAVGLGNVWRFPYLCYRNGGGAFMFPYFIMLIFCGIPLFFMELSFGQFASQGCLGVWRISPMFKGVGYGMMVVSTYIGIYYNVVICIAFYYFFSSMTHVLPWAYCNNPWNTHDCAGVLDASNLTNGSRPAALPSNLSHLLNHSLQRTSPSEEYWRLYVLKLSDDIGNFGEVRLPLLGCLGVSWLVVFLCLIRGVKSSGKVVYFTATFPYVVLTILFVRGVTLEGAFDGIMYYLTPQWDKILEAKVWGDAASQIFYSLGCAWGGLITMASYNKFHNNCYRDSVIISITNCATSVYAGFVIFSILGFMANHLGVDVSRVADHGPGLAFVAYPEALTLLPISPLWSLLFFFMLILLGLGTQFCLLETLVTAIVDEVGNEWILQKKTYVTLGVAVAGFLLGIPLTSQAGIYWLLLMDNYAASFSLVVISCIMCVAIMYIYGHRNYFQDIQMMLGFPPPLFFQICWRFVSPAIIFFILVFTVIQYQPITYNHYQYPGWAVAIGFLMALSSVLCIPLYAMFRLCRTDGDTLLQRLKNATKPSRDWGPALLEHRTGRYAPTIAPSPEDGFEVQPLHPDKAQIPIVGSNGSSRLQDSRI
Kind of data set: Inhibition of [3H]N-Methyl-SSR504734 binding to human recombinant GlyT1c expressed in CHO cell membranes incubated for 1 hr by liquid scintillation spectrometry.

A short description of data set [6]: Ratio of free drug level in brain to plasma in rat. The format is ADME. To be noted: read-out: BPR.
Data set [7] can be described thus: Stability in pH 7 buffer at 1 mg assessed as compound hydrolysis after several days at room temperature by LC/MS analysis. The format is physicochemical.

Consider `Cn1cnc(S(=O)(=O)N2CC(Nc3cccc(C(F)(F)F)c3)C(c3cccnc3)C2)c1` (racemic), for which the Activity result in the data set with Salmonella typhimurium [1] and in the data set with Salmonella typhimurium [2] was “Non-Toxic” throughout.

`Cn1cnc(S(=O)(=O)N2C[C@H](Nc3ccc(F)c(OC(F)(F)F)c3)[C@@H](c3ccc(F)cc3)C2)c1` came in with an inhibition in vivo at 1 mg/kg in the data set with Mus musculus of 100%.

For `Cn1cnc(S(=O)(=O)N2CC(Nc3ccccc3)C(c3ccccc3)C2)c1` (racemic), the CL free is 250 mL/min/kg in data set [3] and 950 mL/min/kg in data set [4]. For the same molecule, the Activity entry in the data set on Salmonella typhimurium [1] and in the data set on Salmonella typhimurium [2] was “Non-Toxic” each time. Also, in the data set on MDR1 (P-gp), the efflux ratio at 1 h, 1 µM came out at 0.9. The Ki in data set [5] came to 199 nM.

On to `Cc1cccc(NC2CN(S(=O)(=O)c3cn(C)cn3)CC2c2ccccc2)c1` (racemic), for which the CL free in [3] is 817 mL/min/kg; in [4], 1980 mL/min/kg. Also, in data set [6], the Kp uu is 0.6. Also, the Activity entry with Salmonella typhimurium [1] and in the data set on Salmonella typhimurium [2] was “Non-Toxic” in each case. In the data set with MDR1 (P-gp), the efflux ratio at 1 h, 1 µM stood at 0.9. The Ki in data set [5] lay in the range of 17 to 18 nM.

`Cn1cnc(S(=O)(=O)N2CC(Nc3cccc(Cl)c3)C(c3ccc(F)cc3)C2)c1` (racemic): the results for the CL free in data set [3] and in [4] were 3380 mL/min/kg and 5830 mL/min/kg, respectively. Also, in data set [6], the Kp uu came to 1.7. The Activity result in the data set on Salmonella typhimurium [1] and in the data set on Salmonella typhimurium [2] was “Non-Toxic” in each case. For the same molecule, the efflux ratio at 1 h, 1 µM in the data set with MDR1 (P-gp) was determined as 1.1. In data set [5], the Ki was found to be 3 nM.

`Cn1cnc(S(=O)(=O)N2C[C@H]([C@@H]3CCCO3)[C@@H](Nc3cccc(OC(F)(F)F)c3)C2)c1`: the Stability result in data set [7] is on record as “Stable”.

In the case of `Cn1cnc(S(=O)(=O)N2CC(Nc3cncc(C(F)(F)F)c3)C(c3ccc(F)cc3)C2)c1` (racemic), the Activity entry in the data set on Salmonella typhimurium [1] and in the data set on Salmonella typhimurium [2] was “Non-Toxic” in each case.

In the case of `Cn1cnc(S(=O)(=O)N2CC(Nc3cccc(Cl)c3)C(c3cccc(F)c3)C2)c1` (racemic), the CL free in data set [3] is 1450 mL/min/kg; in data set [4], 4430 mL/min/kg. Moreover, the Activity result in the data set on Salmonella typhimurium [1] and with Salmonella typhimurium [2] was “Non-Toxic” each time. Moreover, the efflux ratio at 1 h, 1 µM in the data set with MDR1 (P-gp) is 1. Besides, the Ki in [5] came to 42 nM.

With `Cn1cnc(S(=O)(=O)N2CC(Nc3cccc(C(F)(F)F)c3)C(c3ccccc3)C2)c1` (racemic), the Activity entry in the data set on Salmonella typhimurium [1] and in the data set with Salmonella typhimurium [2] was “Non-Toxic” each time. The Ki in [5] came to 8 nM.

A word on the inhibition in vivo: it is the percentage by which the read-out fell short of the control. Broadly, the efflux ratio is a quotient of directional permeabilities that is used to spot active efflux. For orientation: Ki means a measure of affinity in units of concentration, obtained from inhibition or displacement.

These data come from ChEMBL document CHEMBL4145640, “De Novo Design, Synthesis, and Biological Evaluation of 3,4-Disubstituted Pyrrolidine Sulfonamides as Potent and Selective Glycine Transporter 1 Competitive Inhibitors” (J Med Chem, 2018).
